Test [1] in a line: Antifungal activity against Septoria nodorum at 25 ug/mL. In kind it is functional. In a few lines: (§1)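 In vitro antifungal screening assay against the named Septoria species, testing purified compounds at a single concentration of 25 µg/mL.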
The test system of test [2] is Septoria. The test can be described thus: Antifungal activity against Septoria tritici at 25 ug/mL. Format: functional. The method in brief: as §1

Data on eight molecules can be found in ChEMBL document CHEMBL1141308, “The ansacarbamitocins: polar ansamitocin derivatives” (J Nat Prod, 2007).

Active and inactive are the calls of the source. The rule behind the calls is not given here.

In the case of `CNC(=O)O[C@H]1CC(=O)N([C@H]2O[C@@H](CO)[C@H](OC(N)=O)[C@@H](OC)[C@@H]2O)c2cc(cc(O)c2Cl)C/C(C)=C/C=C/[C@@H](OC)[C@@]2(O)C[C@H](OC(=O)N2)[C@@H](C)[C@H]2O[C@@]12C`, the outcome in test [1] and in test [2] was inactive.
For `CNC(=O)O[C@H]1CC(=O)N([C@H]2O[C@@H](COC(C)=O)[C@H](OC(N)=O)[C@@H](OC)[C@@H]2O)c2cc(cc(O)c2Cl)C/C(C)=C/C=C/[C@@H](OC)[C@@]2(O)C[C@H](OC(=O)N2)[C@@H](C)/C=C/1C`, the result in test [1] and in test [2] was inactive.
In the case of `CNC(=O)O[C@H]1CC(=O)N([C@H]2O[C@@H](CO)[C@H](O)[C@@H](O)[C@@H]2O)c2cc(cc(O)c2Cl)C/C(C)=C/C=C/[C@@H](OC)[C@@]2(O)C[C@H](OC(=O)N2)[C@@H](C)[C@H]2O[C@@]12C`, the result in test [1] and in test [2] was inactive.
Regarding `CNC(=O)O[C@H]1CC(=O)N([C@H]2O[C@@H](CO)[C@H](O)[C@@H](OC)[C@@H]2O)c2cc(cc(O)c2Cl)C/C(C)=C/C=C/[C@@H](OC)[C@@]2(O)C[C@H](OC(=O)N2)[C@@H](C)[C@H]2O[C@@]12C`, the result in test [1] and in test [2] was inactive.
Consider `CNC(=O)O[C@H]1CC(=O)N([C@H]2O[C@@H](COC(C)=O)[C@H](OC(N)=O)[C@@H](OC)[C@@H]2O)c2cc(cc(O)c2Cl)C/C(C)=C/C=C/[C@@H](OC)[C@@]2(O)C[C@H](OC(=O)N2)[C@@H](C)[C@H]2O[C@@]12C`, for which the result in test [1] and in test [2] was inactive.
As to `CNC(=O)O[C@H]1CC(=O)N([C@H]2O[C@@H](COC(C)=O)[C@H](OC(N)=O)[C@@H](O)[C@@H]2O)c2cc(cc(O)c2Cl)C/C(C)=C/C=C/[C@@H](OC)[C@@]2(O)C[C@H](OC(=O)N2)[C@@H](C)[C@H]2O[C@@]12C`, the result in test [1] and in test [2] was inactive.
`CNC(=O)O[C@H]1CC(=O)N([C@H]2O[C@@H](CO)[C@H](OC(N)=O)[C@@H](O)[C@@H]2O)c2cc(cc(O)c2Cl)C/C(C)=C/C=C/[C@@H](OC)[C@@]2(O)C[C@H](OC(=O)N2)[C@@H](C)[C@H]2O[C@@]12C`: the outcome in test [1] and in test [2] was inactive.
In the case of `CNC(=O)O[C@H]1CC(=O)N([C@H]2O[C@@H](COC(C)=O)[C@H](OC(N)=O)[C@@H](O)[C@@H]2O)c2cc(cc(O)c2Cl)C/C(C)=C/C=C/[C@@H](OC)[C@@]2(O)C[C@H](OC(=O)N2)[C@@H](C)/C=C/1C`, the outcome in test [1] and in test [2] was inactive.
